Here are results for one molecule from ChEMBL document CHEMBL1125226, “Antineoplastic activity of didemnin congeners: nordidemnin and modified chain analogues” (1991).

In general, T/C refers to the result in the treated group divided by that in the control group, in per cent.

Holding throughout (format): functional, Mus musculus
The test system of assay [1] is B16. The experiment in a line: Antitumor activity against B16 melanoma from B6 D2 F1 female mice(T/C) was evaluated from the median survival time of treated mice (T) over that of control mice (C) at a dose of 0.03 mg/kg/day. In a few lines: (§1)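 B6D2F1 female mice (C57BL/6 ♀ × DBA/2 ♂) implanted ip on day 0 with 0.5 mL of B16 tumor suspension (1 g homogenized in 9 mL 0.9% saline). Dosing ip on days 1, 5 and 9. Day-5 survivors give toxicity. Median survival of treated vs control mice gives T/C%, with ≥125% significant.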

Assay [2] has as its system B16. The experiment in a line: Antitumor activity against B16 melanoma from B6 D2 F1 female mice evaluated as the number of survivors on day 5 at a dose of 0.06 mg/kg/day (repeated ip injections, day 1-9). The note with it: route intraperitoneal. The essentials:
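B16 melanoma homogenate (1 g tumor in 9 mL 0.9% saline), 0.5 mL implanted ip on day 0 in B6D2F1 female mice (C57BL/6 ♀ × DBA/2 ♂). Treatment ip once daily from day 1 to day 9. Toxicity scored as survivors on day 5. Median survival recorded and T/C computed as treated/control median survival, ≥125% significant.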

For another assay, the system named is P388. The assay can be described thus: Antitumor activity against P388 Leukemia from CDF1 female mice evaluated as Median survival time of treated mice at a dose of 0.75 mg/kg/day. In a few lines:
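CDF1 female mice (BALB/c × DBA/2) inoculated ip with 10⁶ P388 cells on day 0. Drug given ip in 2% methanol on days 1, 5 and 9. Ten mice per dose group, with a larger control group. Body weight and survival were recorded on days 1 and 5, with toxicity taken as survivors on day 5. Mortality was followed for 30 days to give median survival time.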

The test system of assay [3] is B16. The experiment in a line: Antitumor activity against B16 melanoma from B6 D2 F1 female mice(T/C) was evaluated from the median survival time of treated mice (T) over that of control mice (C) at a dose of 0.50 mg/kg/day. In a few lines: as §1
The next assay concerns L1210. The assay can be described thus: Antitumor activity against L1210 Lymphoid Leukemia from CDF1 female mice as the number of survivors on day 5 at a dose of 1.0 mg/kg/day. The essentials:
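L1210 leukemia, 10⁵ cells ip on day 0 into CDF1 female mice (BALB/c ♀ × DBA/2 ♂). Drug in 2% methanol given ip on days 1, 5 and 9, 10 mice per group. Survivors and body weight recorded on days 1 and 5, with toxicity as survivors on day 5. Deaths followed for 30 days. T/C = treated/control median survival time, significant at ≥125%.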

Turning to `COc1ccc(C[C@H]2C(=O)O[C@H](C)[C@H](NC(=O)[C@@H](CC(C)C)N(C)C(=O)C3CCCN3C(=O)[C@@H](C)O)C(=O)NC(C(C)C)[C@H](O)CC(=O)O[C@@H](C(C)C)C(=O)[C@H](C)C(=O)N[C@@H](CC(C)C)C(=O)N3CCC[C@H]3C(=O)N2C)cc1` (stereo not given in full) [NORDIDEMNIN], the results for the T/C with B16 [1] and with B16 [3] were 101% and 147%, respectively. Further, the Toxicity with B16 [2] and with L1210 was 1 in each case. In addition, the “median survival time, days” value with P388 came out at 19.4.
